Data set [1] relates to Human immunodeficiency virus. The data set can be described thus: Antiviral activity in presence of 50% NHS against HIV-1 replication in cells. The class given is functional, Human immunodeficiency virus 1. The settings on record: read-out: CIC95.
Data set [2] addresses Human immunodeficiency virus type 1 integrase (Human immunodeficiency virus 1, UniProt Q7ZJM1). Description: Inhibition of strand transfer for HIV-1 integrase.
Data set [3] is described as follows: Human plasma albumin binding in pH 7.4 at RT. It is filed as ADME, cell-free. A digest of the protocol:
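Binding to human plasma protein, mainly albumin, was measured by analytical HPLC with UV detection. The assay ran in pH 7.4 buffer at room temperature, and the result was reported as percent protein bound.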

Data set [4] relates to Human immunodeficiency virus. The data set can be described thus: Antiviral activity in presence of 10% FBS against HIV-1 replication in cells. The class given is functional, Human immunodeficiency virus 1. The settings on record: read-out: CIC95.

Sequence of Human immunodeficiency virus type 1 integrase (Q7ZJM1 whole entry): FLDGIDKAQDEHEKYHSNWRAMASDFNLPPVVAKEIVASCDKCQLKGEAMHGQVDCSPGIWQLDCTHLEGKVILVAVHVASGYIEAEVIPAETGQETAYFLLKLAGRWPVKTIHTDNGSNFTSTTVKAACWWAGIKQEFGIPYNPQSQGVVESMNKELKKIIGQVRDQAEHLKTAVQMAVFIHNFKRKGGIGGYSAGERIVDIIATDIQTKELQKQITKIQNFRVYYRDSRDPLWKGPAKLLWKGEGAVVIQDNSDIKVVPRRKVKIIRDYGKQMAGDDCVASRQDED

Take `O=C(NCc1ccc(F)cc1)c1ncc2cccnc2c1O`: the IC95 in data set [1] (Human immunodeficiency virus 1) was 5000 nM; in data set [4] (Human immunodeficiency virus 1) it was 1250 nM. The molecule further showed an IC50 in data set [2] of 32.8 nM. Besides, the Activity in data set [3] was 99.2%.

Take `CN1C(=O)CC(c2nc(C(=O)NCc3ccc(F)cc3)c(O)c3ncccc23)N(C)C1=O` (racemic): the IC95 came out at 60.7 nM in data set [1] and 18.6 nM in data set [4]. The IC50 in data set [2] came to 8.7 nM. In data set [3], this molecule registered an Activity of 94.3%.

As for `O=C1CC(c2nc(C(=O)NCc3ccc(F)cc3)c(O)c3ncccc23)NC(=O)N1` (racemic), the values for the IC95 in data set [1] and in data set [4] were 55.7 nM and 53.7 nM, respectively. The same molecule came in with an IC50 in data set [2] of 10 nM. Besides, the Activity in data set [3] came to 92.1%.

For the molecule `CN1C(=O)CC(c2nc(C(=O)NCc3ccc(F)cc3)c(O)c3ncccc23)NC1=O` (racemic), the IC95 in data set [1] (Human immunodeficiency virus 1) turned out to be 62.5 nM; in data set [4] (Human immunodeficiency virus 1), 31.3 nM. In data set [2], this molecule displayed a 50% inhibitory concentration (IC50) of 12.8 nM.

On to `CN1C(=O)NC(=O)CC1c1nc(C(=O)NCc2ccc(F)cc2)c(O)c2ncccc12` (racemic), for which the IC95 in data set [1] (Human immunodeficiency virus 1) and in data set [4] (Human immunodeficiency virus 1) was 15.6 nM throughout. The molecule further yielded an IC50 in data set [2] of 12.5 nM.

Consider `CN1C(=O)CC(c2nc(C(=O)NCc3ccc(F)cc3)c(O)c3ncccc23)N(C)C1=O` (single isomer, unassigned; (+)), for which the IC95 was 166.7 nM in data set [1] and 41.7 nM in data set [4]. Further, the half-maximal inhibitory concentration (IC50) in data set [2] stood at 11.3 nM. Moreover, the Activity in data set [3] turned out to be 96%.

`O=C1CC(c2nc(C(=O)NCc3ccc(F)cc3)c(O)c3ncccc23)NC(=O)N1` (single isomer, unassigned; (+)): the IC95 in data set [1] and in data set [4] was 93.8 nM in each case. This molecule returned an IC50 in data set [2] of 11 nM.

Take `CN1C(=O)CC(c2nc(C(=O)NCc3ccc(F)cc3)c(O)c3ncccc23)N(C)C1=O` (single isomer, unassigned; (-)): the figures for the IC95 in data set [1] and in data set [4] were 40.2 nM and 20.1 nM, respectively. Further, in data set [2], the IC50 worked out at 35 nM. For the same molecule, the Activity in data set [3] came out at 95%.

As for `O=C1CC(c2nc(C(=O)NCc3ccc(F)cc3)c(O)c3ncccc23)NC(=O)N1` (single isomer, unassigned; (-)), the IC95 in data set [1] and in data set [4] was 125 nM throughout. Further, 13.3 nM corresponded to half-maximal inhibition in data set [2] (IC50).

In the case of `CN1C(=O)CC(c2nc(C(=O)NCc3ccc(F)cc3)c(O)c3ncccc23)N(C)C1=O` (stereo in doubt; 14), the IC95 in data set [1] is reported as 1000 nM; in data set [4], 250 nM. It took 27.5 nM to reach half-maximal inhibition in data set [2] (IC50). For the same molecule, the Activity in data set [3] was found to be 97.8%.

As usually defined, the IC50 is the concentration that inhibits the measured activity by half. A lower IC50 goes with greater potency.
